Test results as given in ChEMBL document CHEMBL1124173, “Enantiomers of 7-(2,3-epoxypropoxy)actinomycin D as dual-action DNA-acting antitumor agents” (J Med Chem, 1988).

Experiments:
Assay type in all cases: functional, Mus musculus
P388/ADR [1] = assay: Antitumor activity against P388/ADR cells in ip implanted CDF1 mice, qd 1-9 measured as optimal dose
Procedure, shortened: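 P388/ADR leukemia implanted ip in CDF1 mice; drugs given ip once daily on days 1-9. Optimal dose recorded alongside median survival time and % increase in median life span of treated dying mice versus controls; survivors counted as >60-day survivors per group of 10.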

P388/ADR [2] = assay: Antitumor activity measured as Median survival time in days against P388/ADR cells in ip implanted CDF1 mice, qd 1-9
Procedure, shortened: (§1)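 P388/ADR leukemia, a P388/S subline made resistant to intercalators, implanted ip in CDF1 mice. Drug given ip daily on days 1-9 at optimal dose. Read-out is median survival time of tumor-bearing mice and %ILS of treated dying animals versus controls. Survivors beyond 60 days are counted; 10 mice per group.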

P388/ADR [3] = assay: Antitumor activity measured as %ILS against P388/ADR cells in ip implanted CDF1 mice, qd 1-9; procedure, shortened: as §1

## CO[C@@]12[C@H](COC(N)=O)C3=C(C(=O)C(C)=C(N)C3=O)N1C[C@@H]1N[C@@H]12 [MITOMYCIN]
P388/ADR [1]
  Dose: 1 mg/kg
P388/ADR [2]
  MST: 45 days
P388/ADR [3]
  ILS: 400%
